Measurements reported in ChEMBL document CHEMBL4808168, “The Discovery of Two Novel Classes of 5,5-Bicyclic Nucleoside-Derived PRMT5 Inhibitors for the Treatment of Cancer” (J Med Chem, 2021).
Converted amounts (≈) assume the structure as drawn.

Legend:
[1] = target: Protein arginine N-methyltransferase 5 (Homo sapiens, UniProt O14744); assay: Inhibition of PRMT5 (unknown origin) assessed as inhibition of symmetric dimethylation of arginine incubated for 3 days by fluorescence based cellular target engagement assay
Chain of Protein arginine N-methyltransferase 5 (O14744 whole entry): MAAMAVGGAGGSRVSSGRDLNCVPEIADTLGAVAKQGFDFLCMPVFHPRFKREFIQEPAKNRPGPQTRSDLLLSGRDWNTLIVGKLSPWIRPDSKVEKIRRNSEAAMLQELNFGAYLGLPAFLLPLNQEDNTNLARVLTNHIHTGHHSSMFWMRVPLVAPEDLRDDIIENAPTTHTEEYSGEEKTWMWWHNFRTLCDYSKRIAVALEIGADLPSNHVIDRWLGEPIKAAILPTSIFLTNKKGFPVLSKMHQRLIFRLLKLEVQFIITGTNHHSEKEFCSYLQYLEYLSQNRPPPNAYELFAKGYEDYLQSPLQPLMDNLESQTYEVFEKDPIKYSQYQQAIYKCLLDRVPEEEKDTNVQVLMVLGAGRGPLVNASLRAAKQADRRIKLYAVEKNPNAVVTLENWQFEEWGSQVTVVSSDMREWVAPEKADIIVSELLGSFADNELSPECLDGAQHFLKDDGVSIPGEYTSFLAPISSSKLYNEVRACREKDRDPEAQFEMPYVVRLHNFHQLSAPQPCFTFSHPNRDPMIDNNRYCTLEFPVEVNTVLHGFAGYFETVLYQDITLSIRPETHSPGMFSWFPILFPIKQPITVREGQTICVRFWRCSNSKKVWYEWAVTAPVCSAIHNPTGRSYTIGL
Outline: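 MCF-7 cells (4000/well, collagen-coated plates) in EMEM with 0.01 mg/mL insulin and 10% FBS; 10-point 1:3 titration from 10,000 nM; 3 days at 37 °C/5% CO2; fixed, permeabilized, anti-SDMA antibody, then Alexa488 anti-rabbit IgG plus Hoechst; nuclear fluorescence by high-content imaging versus DMSO; EC50 by four-parameter robust fit.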

[2] = tested on: Z-138; assay: Antiproliferative activity against human Z138 cells incubated for 10 days by cell titer-glo assay; assay type: functional, cell-based; conditions: Z-138, 240 h
[3] = Plasma clearance in rat; assay type: ADME
[4] = MRT in rat; assay type: ADME; conditions: in vivo
[5] = Solubility of the compound in FaSSIF at pH 7 at 200 uM incubated for 24 hrs by UV-vis detection based HPLC analysis; assay type: physicochemical
[6] = Unbound clearance in rat; assay type: ADME; conditions: in vivo
[7] = Unbound volume of distribution in rat; assay type: ADME; conditions: in vivo
[8] = Solubility of the compound in […] at pH 2 at 200 uM incubated for 24 hrs by UV-vis detection based HPLC analysis; assay type: physicochemical
Outline: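 10 mM DMSO stock added to 10 mM potassium phosphate buffer at pH 2 or pH 7, or FaSSIF pH 6.5, to 200 μM total; 24 h equilibration, filtration, then reverse-phase HPLC with UV–vis detection.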

[9] = Oral bioavailability in rat; assay type: ADME, organism-based; conditions: in vivo

Row | SMILES | EC50 [1] | EC50 [2] | clearance [3] | MRT [4] | solubility at 24 h, 200 µM [5] | CL free [6] | Vdu [7] | solubility at 24 h, 200 µM [8] | bioavailability [9]
1 | Nc1nc2cc(O[C@@H]3CC[C@@]4(O)[C@@H]3O[C@@H](n3ccc5c(N)ncnc53)[C@@H]4O)ccc2cc1Br | > 10 nM | > 10 nM |  |  |  |  |  |  | 
2 | Cc1ncnc2c1ccn2[C@@H]1C[C@@H]2[C@@H](Cc3ccc4cc(F)c(N)nc4c3)CC[C@]2(O)[C@H]1O | 11 nM | 63 nM |  |  |  |  |  |  | 
3 | Cc1ncnc2c1ccn2[C@@H]1O[C@@H]2[C@H](Cc3ccc4ccc(N)nc4c3)CC[C@]2(O)[C@H]1O | 9.9 nM | < 0.5 nM | 101 mL/min/kg | 1.7 h | 164 µM (≈ 70.8 µg/mL) | 648 mL/min/kg | 68 L/kg | 181 µM (≈ 78.1 µg/mL) | 
4 | Nc1nc2cc(O[C@H]3CC[C@@]4(O)[C@@H]3O[C@@H](n3ccc5cncnc53)[C@@H]4O)ccc2cc1Br | 32 nM | 20 nM |  |  |  |  |  |  | 
5 | Nc1nc2cc(O[C@H]3CC[C@@]4(O)[C@@H]3O[C@@H](n3ccc5c(N)ncnc53)[C@@H]4O)ccc2cc1Br | 1.2 nM | 3.7 nM | 49 mL/min/kg | 1.8 h | < 1 µM | 349 mL/min/kg | 28 L/kg | 128 µM (≈ 65.7 µg/mL) | 10%
6 | Cc1ncnc2c1ccn2[C@@H]1C[C@@H]2[C@H](Cc3ccc4cc(Cl)c(N)nc4c3)CC[C@]2(O)[C@H]1O | 0.87 nM | 2.2 nM | 21 mL/min/kg | 1.7 h | 22 µM (≈ 10.2 µg/mL) | 424 mL/min/kg | 83 L/kg | 184 µM (≈ 85.4 µg/mL) | 64%
7 | Cc1ncnc2c1ccn2[C@@H]1O[C@@H]2[C@@H](Oc3ccc4cc(F)c(N)nc4c3)CC[C@]2(O)[C@H]1O | 38 nM | 172 nM | 16 mL/min/kg | 1.5 h | 116 µM (≈ 52.4 µg/mL) | 345 mL/min/kg | 30 L/kg | 152 µM (≈ 68.6 µg/mL) | 
8 | Cc1ncnc2c1ccn2[C@@H]1C[C@@H]2[C@H](Cc3ccc4cc(Br)c(N)nc4c3)CC[C@]2(O)[C@H]1O | 1.1 nM | 1.6 nM | 13 mL/min/kg | 1.5 h | 14 µM (≈ 7.12 µg/mL) | 835 mL/min/kg | 143 L/kg | 199 µM (≈ 101 µg/mL) | 74%
9 | Cc1ncnc2c1ccn2[C@@H]1O[C@@H]2[C@@H](Oc3ccc4cc(Cl)c(N)nc4c3)CC[C@]2(O)[C@H]1O | 4 nM | 24 nM | 8 mL/min/kg | 1.4 h | 2 µM (≈ 0.936 µg/mL) | 710 mL/min/kg | 59 L/kg | 160 µM (≈ 74.9 µg/mL) | 71%
10 | Cc1ncnc2c1ccn2[C@@H]1O[C@@H]2[C@@H](Cc3ccc4cc(Cl)c(N)nc4c3)CC[C@]2(O)[C@H]1O | 21 nM | 26 nM |  |  |  |  |  |  | 
11 | Nc1nc2cc(C[C@@H]3CC[C@@]4(O)[C@@H]3O[C@@H](n3cc(F)c5c(N)ncnc53)[C@@H]4O)ccc2cc1F | 4.6 nM | 5.6 nM | 60 mL/min/kg | 1 h | 114 µM (≈ 53.4 µg/mL) | 541 mL/min/kg | 34 L/kg | 158 µM (≈ 74 µg/mL) | 24%
12 | Cc1ncnc2c1ccn2[C@@H]1O[C@@H]2[C@H](Cc3ccc4cc(Cl)c(N)nc4c3)CC[C@]2(O)[C@H]1O | 2.5 nM | 6.9 nM | 24 mL/min/kg | 1.1 h | 29 µM (≈ 13.5 µg/mL) | 667 mL/min/kg | 43 L/kg | 148 µM (≈ 69 µg/mL) | 41%
13 | Cc1ncnc2c1ccn2[C@@H]1O[C@@H]2[C@H](Cc3ccc4cc(Br)c(N)nc4c3)CC[C@]2(O)[C@H]1O | < 0.5 nM | 1.4 nM | 27 mL/min/kg | 1.1 h | 21 µM (≈ 10.7 µg/mL) | 2163 mL/min/kg | 148 L/kg | 186 µM (≈ 94.9 µg/mL) | 46%
14 | Nc1nc2cc(C[C@@H]3CC[C@@]4(O)[C@@H]3O[C@@H](n3ccc5c(N)ncnc53)[C@@H]4O)cc(F)c2cc1F | 1.7 nM | 5.6 nM | 25 mL/min/kg | 2.1 h | 83 µM (≈ 38.9 µg/mL) | 430 mL/min/kg | 54 L/kg | 171 µM (≈ 80.1 µg/mL) | 29%
